Assay results as given in publication PMC5161665 (Nature, 2016).
Peptide text beside a SMILES is read from it. * marks the point of attachment. Cbz = O=C(OCc1ccccc1)*

Columns and labels:
[1] = test system: T. cruzi epimastigotes; test: microbe, parasite or virus in culture; assay type: cell-based, Trypanosoma cruzi; conditions: for inhibition of T. cruzi epimastigote proliferation, potency: wild type epimastigotes
[2] = target: T1, PSMB4^I29M T. cruzi proteasome (Trypanosoma cruzi, UniProt Q4CU77+Q4D8U7, I29M); test: Proteasome proteolytic activities, PSMB4^I29M T. cruzi proteasome; assay type: biochemical; conditions: mean ± s.e.m., n=3
T1 sequence (Q4CU77 1-206 I29M): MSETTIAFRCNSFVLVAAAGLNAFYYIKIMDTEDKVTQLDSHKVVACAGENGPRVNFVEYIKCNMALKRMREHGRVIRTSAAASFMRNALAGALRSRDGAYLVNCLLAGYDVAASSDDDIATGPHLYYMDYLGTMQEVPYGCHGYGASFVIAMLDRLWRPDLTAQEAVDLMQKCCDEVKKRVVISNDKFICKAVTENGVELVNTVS
T1 sequence (Q4D8U7 111-311): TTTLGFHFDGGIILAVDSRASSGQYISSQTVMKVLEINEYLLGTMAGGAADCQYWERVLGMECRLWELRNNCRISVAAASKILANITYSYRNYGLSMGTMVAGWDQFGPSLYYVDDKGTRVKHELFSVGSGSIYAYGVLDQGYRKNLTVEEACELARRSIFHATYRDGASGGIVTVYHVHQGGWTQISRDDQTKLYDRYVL

[3] = test system: ubiquitylated proteins in T. cruzi epimastigotes; test: Accumulation of ubiquitylated proteins in T. cruzi epimastigotes; assay type: cell-based; conditions: Trypanosoma cruzi, read-out: ubiquitylation EC50, T. cruzi epimastigotes
How it was run: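 T. cruzi epimastigotes were seeded at 1 × 10^7 cells/well in LIT medium and exposed to DMSO (0.2%) or a range of test compound concentrations for 2–12 h at 27 °C. Cells were pelleted, washed twice in PBS, and lysed for 20 min on ice in Tris pH 7.4/NaCl/1% CHAPS buffer with protease inhibitors and N-ethylmaleimide. Lysates were cleared at 21,000 g, 30 min, 4 °C.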

[4] = test system: T. brucei (GVR35-VSL2); test: Mouse model of stage II HAT; assay type: in vivo, Trypanosoma brucei; conditions: single ip dose 40 mg/kg

For `CC(C)C[C@H](NC(=O)[C@H](Cc1ccccc1)NC(=O)c1cnccn1)B(O)O` [bortezomib], the EC50 ([1]; Trypanosoma cruzi, read-out: growth inhibition EC50 on T. cruzi epimastigotes) was 160 nM, the “inhibition of T. cruzi epimastigote proliferation, potency” value [1] was “sub-micromolar potency” and the IC50 ([2]; IC50 caspase, caspase-like activity) was 540 ± 12 nM. The IC50 ([2]; IC50 chymotrypsin, chymotrypsin-like activity) was 260 ± 40 nM, the IC50 ([2]; IC50 trypsin, trypsin-like activity) was 1600 ± 58 nM and the EC50 [3] was 62 nM.
In the case of `CC(C)C[C@@H](C=O)NC(=O)[C@H](CC(C)C)NC(=O)[C@H](CC(C)C)NC(=O)OCc1ccccc1` [MG132] (Cbz-Leu-Leu-Leu-aldehyde), the “inhibition of T. cruzi epimastigote proliferation, potency” value [1] is reported as “sub-micromolar potency”.
In the case of `CC(=O)NCC(=O)O.CC(=O)NCC(=O)O.N=C(N)c1ccc(N=NNc2ccc(C(=N)N)cc2)cc1` [diminazene aceturate], the “parasite clearance / recrudescence” value [4] is reported as “did not prevent parasite recrudescence 21 days later” and the “parasites in the brain” value ([4]; ex vivo brain imaging) is reported as “parasites were clearly detected in the brains”.
